MrgX1 antag – antagonists of human MrgX1 receptor. MRGX1-HEK293 calcium flux, Fluo-4, BAM8-22 antagonism; active compounds read low. AID 588676. actives 1.3% (n = 310,000). B-score at 10 µM. Q96LB2;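 active means calcium-response B-score plate-corrected more than 3 library SD below zero, starting fluorescence within 5 deviations, no agonist response on first addition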;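 further: peak minus trough fluorescence over baseline after final BAM8-22 challenge near maximal dose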
Target sequence (Q96LB2 whole entry, looked up): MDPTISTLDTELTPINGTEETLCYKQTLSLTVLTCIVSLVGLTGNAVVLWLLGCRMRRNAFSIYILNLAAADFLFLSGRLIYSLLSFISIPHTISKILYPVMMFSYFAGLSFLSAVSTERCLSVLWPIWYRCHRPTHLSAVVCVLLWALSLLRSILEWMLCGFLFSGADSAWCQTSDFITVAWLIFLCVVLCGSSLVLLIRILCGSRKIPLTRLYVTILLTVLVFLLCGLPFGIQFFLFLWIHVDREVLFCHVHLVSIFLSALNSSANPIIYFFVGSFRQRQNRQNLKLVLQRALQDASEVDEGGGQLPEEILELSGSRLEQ
MrgX1 agonist – agonists of human MrgX1 receptor; Q96LB2; B-score at 10 µM; MrgX1-HEK293 cells, Fluo-4 calcium fluorescence, agonist mode; active compounds read high; actives 0.44% (n = 310,000);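 active means calcium response B-score plate-corrected fluorescence ratio at least 3 library SD, with starting fluorescence B-score inside 5 SD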
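System: HEK293 cells stably expressing human MrgX1 receptor; Dosing: test compound in the initial addition of three; Schedule: overnight plating, then 30 min 37 °C plus 30 min room-temperature dye loading; Detection: kinetic calcium dye fluorescence, Fluo-4 NW; Controls: per-plate positive and negative controls for Z′ factor.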
RGS4 inh – inhibitors of human RGS4; P49798; HEK293 M3R/RGS4 inducible, Fluo-4 calcium flux; active compounds read high; triggered by carbachol at its EC20; B-score at 10 µM; actives 0.45% (n = 310,000); AID 463165;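 active means B-score, a plate-corrected calcium signal, over three deviations above library mean, with baseline fluorescence within five deviations of library mean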;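 further: RGS4 expression induced by doxycycline in cells with stable M3 receptor; B-score is computed from the integrated fluorescence ratio over baseline after carbachol; higher B-score means a larger calcium signal and so more RGS4 inhibition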
Target sequence (P49798 whole entry, looked up): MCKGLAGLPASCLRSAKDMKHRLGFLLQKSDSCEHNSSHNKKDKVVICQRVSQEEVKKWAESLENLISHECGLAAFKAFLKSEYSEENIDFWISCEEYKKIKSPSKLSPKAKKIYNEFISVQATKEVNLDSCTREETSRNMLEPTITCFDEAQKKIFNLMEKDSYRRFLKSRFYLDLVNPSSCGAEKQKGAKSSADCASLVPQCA
MrgX1 allo act – allosterically activates human MrgX1 receptor signaling; MrgX1-HEK293, Fluo-4 calcium flux, FDSS; active compounds read high; actives 0.63% (n = 310,000); Q96LB2; B-score at 10 µM;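 active means plate-corrected calcium response at least 3 library SD above typical, normal starting fluorescence, not activating the receptor alone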;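 further: compound read alongside a low EC10 to EC30 dose of BAM8-22 agonist; peak minus trough fluorescence over baseline measured at the second addition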
RGS4 pot – potentiators or activators of RGS4; HEK293 M3R/inducible RGS4, carbachol calcium flux Fluo4; active compounds read low; B-score at 10 µM; actives 0.92% (n = 310,000);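 active means B-score of the integrated calcium signal more than 4 SD below the library mean, with starting fluorescence not abnormally high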;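 further: negative B-score means reduced calcium response which marks RGS4 activation or potentiation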
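Also added: carbachol at ECmax as muscarinic agonist stimulus; Assay system: HEK293 cells with stable M3R and inducible RGS4; Timing: overnight RGS4 induction, 30 min dye load 37 °C, 20 min compound RT; Measured by: Fluo4-AM (2 µM) calcium-flux fluorescence, kinetic read.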
Large screens that a line does not name were inactive. Shown are actives, neighbours in structure and some others; about 3.5% of the full set was active somewhere.

O=c1[nH]c([N+](=O)[O-])nn1C(c1ccccc1)c1ccccc1	none
O=C(CSc1ccc(Cl)cc1)NCc1ccncc1	none
COC(=O)C1=C(C)N(CC2CC2)C(=O)N[C@H]1c1ccccc1	none
CC(C)OC(=O)c1sc2nc(-c3ccccc3)ccc2c1N	none
CCOc1cc(/C=C(\C#N)C(=O)Nc2ccccc2C(=O)O)ccc1OC(=O)c1ccc(C)cc1	MrgX1 antag -4.9
N#C/C(=C\c1ccc(-c2ccccc2C(=O)O)o1)c1nc2ccccc2[nH]1	MrgX1 agonist 27
CC1=NN(c2ccccc2)C(=O)C1C(=O)c1ccc(Cl)cc1 (configuration not stated)	MrgX1 agonist 32
COC1=C(Nc2ccc(C)cc2)C(=O)c2ccccc2C1=O	MrgX1 allo act 17.1
COc1ccc2ccccc2c1/C=N/NC(=O)c1nnn(-c2nonc2N)c1CN(C)C	none
O=C(OCC1OC(n2ncc(=O)[nH]c2=O)C(OC(=O)c2ccccc2)C1OC(=O)c1ccccc1)c1ccccc1 (configuration not stated)	RGS4 pot -7.2
Cn1c(SCCC#N)nnc1-c1ccc(F)cc1	none
O=C(c1nnsc1S(=O)(=O)c1ccc(Cl)cc1)N1CCOCC1	none (no result: MrgX1 antag, MrgX1 agonist, MrgX1 allo act)
CCC(C)NC(=O)C1CC(=O)N(CCc2ccc(F)cc2)C1 (configuration not stated)	none
COc1ccc(CCN(C)C(=O)c2cc(-c3ccccc3)nc3ccc(C)cc23)cc1OC	none
N#C/C(=C\c1ccc(Sc2ccccc2)o1)c1nc2ccccc2[nH]1	MrgX1 allo act 7.6
O=C(c1ccco1)N1CCN(C(=O)C2Cc3ccccc3CN2S(=O)(=O)c2ccc(F)cc2)CC1 (configuration not stated)	none
O=C(CNC(=O)c1nc[nH]c1C(=O)NCc1ccccc1)OCc1ccccc1	none
CC1=NN(c2ccc([N+](=O)[O-])cc2)C(c2ccccc2)C1 (configuration not stated)	none
O=C(Nc1ccc(S(=O)(=O)N2CCCC2)cc1)c1ccc(CN2CCOCC2)cc1	none
CCOP(=O)(OCC)C(NC(=O)Nc1ccccc1)c1ccccc1 (configuration not stated)	MrgX1 antag -4.8
CCN(CC)CCSc1nc2ccccc2c(=S)n1-c1ccccc1	RGS4 pot -8.03
COC(CNC(=O)[C@H](CSCc1ccccc1)N1Cc2ccccc2C1=O)OC	MrgX1 allo act 8.2
CCn1c(SCc2cccc(C(F)(F)F)c2)nnc1-c1ccco1	MrgX1 antag -6.37
CC(C)(C)NC(=O)COc1ccc2oc3c(c2c1)CCCC3	none
CC(C)c1ccc(/C=C2\SC(=O)N(CC(=O)NC3CCS(=O)(=O)C3)C2=O)cc1 (configuration not stated)	none
O=C(Nn1cnc2ccccc2c1=O)C1CCCCC1	MrgX1 antag -7.53
Cc1nn(CC(=O)NCc2cc3ccccc3[nH]2)c(C)c1[N+](=O)[O-]	none
COc1ccc(O)c(/C=N/Nc2nc(Nc3ccccc3)nc(-n3nc(C)cc3C)n2)c1	RGS4 pot -8.48
CCOc1cc(/C=C2\C(=N)N3N=C(N4CCCCC4)SC3=NC2=O)ccc1OC(=O)c1ccco1	none
COC(=O)c1c(N2C(=O)Nc3ccccc3N2O)sc2c1CCCC2	none
COc1cc(/C=C2/C(=N)N3C(=NC2=O)SN=C3S(C)(=O)=O)ccc1OS(=O)(=O)c1ccc(C)cc1	MrgX1 allo act 10
Cc1c(Cl)cccc1NC(=O)CCC(=O)N/N=C/c1ccc[nH]1	none
O=C(NNC(=S)NCC1CCCO1)c1cc(Br)ccc1Cl (configuration not stated)	none
CCC(C)(C)NC(=O)/C=C/c1cnc2ccccc2n1	MrgX1 antag -4.75
COc1cccc(C2C3=C(N=c4s/c(=C\c5ccc(OCC(=O)O)cc5)c(=O)n42)c2ccccc2CC3)c1 (configuration not stated)	MrgX1 antag -7.51, RGS4 pot -8.42
CC(=O)C(/C=N/c1cc(-c2ccc(C)cc2)nn1-c1ccccc1)=C(\C)O	none
CCOC(=O)CN1C(=O)NC(C)(c2ccc(OC(F)F)cc2)C1=O (configuration not stated)	none
CC(C)c1ccc(N2C(=O)CSC23C(=O)N2CCCc4cccc3c42)cc1 (configuration not stated)	RGS4 pot -7.6
COc1ccc(/C=c2\sc3nc(=O)c(C)nn3c2=O)c(OC)c1	MrgX1 agonist 27
Cc1cccc(C(=O)Oc2ccc(/C=N/NC(=O)c3cc(O)cc(O)c3)cc2)c1	RGS4 pot -10
CC(NC(=O)c1ccc(CS(=O)(=O)c2ccc(Cl)cc2)o1)c1ccc2c(c1)OCCO2 (configuration not stated)	RGS4 pot -7.4
Cc1ccc(-n2[nH]c(C)c(C=Nc3ccc(S(=O)(=O)Nc4nccs4)cc3)c2=O)cc1	none
COc1cccc(NC(=O)CN(C)C(=O)c2cc(-c3ccccc3)nc3ccccc23)c1	none
C/C(=N\N=C(N)N)c1ccc(C)c(C)c1	none
COc1ccccc1NC(=O)C1=C(C)Nc2nc(-c3ccc(N(C)C)cc3)nn2C1c1ccncc1 (configuration not stated)	none (no result: RGS4 inh, RGS4 pot)
COc1ccc(C(C#N)N2CCC(c3ccccc3)=N2)cc1 (configuration not stated)	none
C(C#CCCCCCCCCC[n+]1ccccc1)#CCCCCCCCCC[n+]1ccccc1	RGS4 pot -12.2
COc1cccc(NC(=O)C(OC(=O)c2ccc([N+](=O)[O-])o2)c2ccccc2)c1 (configuration not stated)	none
CC1CN(S(=O)(=O)c2ccc(C(=O)Nc3nnc(-c4ccc5c(c4)CCCC5)o3)cc2)CC(C)O1 (configuration not stated)	RGS4 pot -7.3
COc1cc(C(=O)OCn2nnc3ccccc3c2=O)cc(OC)c1OC	none
C=CCc1ccccc1OCC(=O)NNC(=S)NCc1ccccc1	RGS4 pot -7
CCOC(=O)N1CCN(C(=O)c2ccc(Cn3c(=S)[nH]c4ccc(Br)cc4c3=O)cc2)CC1	MrgX1 antag -5.6
O=C(N/N=C/c1ccc(OC(=O)c2ccccc2Cl)cc1)c1cc(O)cc(O)c1	RGS4 pot -7.6
CCC(C(=O)NCc1ccco1)N(C(=O)CNS(=O)(=O)c1ccccc1)C1CCCCC1 (configuration not stated)	none
CCOc1cc(/C=C2/C(=N)N3C(=NC2=O)SN=C3S(C)(=O)=O)ccc1OS(=O)(=O)c1ccccc1	MrgX1 allo act 27
CCN=C1S/C(=C\c2ccc(OCC)c(OC)c2)C(=O)N1CC	MrgX1 antag -5.1
O=C(CCN1C(=O)c2cccc3cccc(c23)C1=O)NCc1ccco1	none
CCCc1cc(=O)n2[nH]c(NCc3ccccc3Cl)nc2n1	none
COc1ccc(Br)cc1C(C[N+](=O)[O-])c1c(N)n(C)c(=O)n(C)c1=O (configuration not stated)	none

Source: PubChem
